# Laboratory results taken from ChEMBL document CHEMBL2346664, “Synthesis, characterization and in vitro anticancer evaluation of novel 1,2,4-triazolin-3-one derivatives” (2013).
# Legend:
# Type in all cases: functional
# [1] = Growth inhibition of human HCC2998 cells assessed as cell growth at 10 '-4 M after 48 hrs by sulforhodamine B assay; details: HCC 2998, 48 h, read-out: Activity
# UO-31 = assay: Growth inhibition of human UO31 cells assessed as growth inhibition at 10 uM after 48 hrs by sulforhodamine B assay; details: UO-31, 48 h, read-out: GI
# NCI-H460 = assay: Growth inhibition of human NCI-H460 cells assessed as cell growth at 10 '-5 M after 48 hrs by sulforhodamine B assay; details: NCI-H460, 48 h, read-out: Activity
# SNB-19 = assay: Growth inhibition of human SNB19 cells assessed as cell growth at 10 '-6 M after 48 hrs by sulforhodamine B assay; details: SNB-19, 48 h, read-out: Activity
# SN12C = assay: Growth inhibition of human SN12C cells assessed as cell growth at 10 '-6 M after 48 hrs by sulforhodamine B assay; details: read-out: Activity
# K562 = assay: Growth inhibition of human K562 cells after 48 hrs by sulforhodamine B assay; details: K562, 48 h
# Method in brief: (§1)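 NCI 60-cell-line five-dose screen. Cells were plated at 5,000–40,000/well by doubling time and grown 24 h at 37 °C, 5% CO2. Time-zero plates were TCA-fixed. Drug from DMSO stock was tested at 0.01, 0.1, 1, 10 and 100 µM final for 48 h continuous exposure. Read-out was SRB at 515 nm. GI50 is the concentration giving 50% reduction in net protein increase versus untreated control.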
# HL-60(TB) = assay: Growth inhibition of human HL-60(TB) cells assessed as cell growth at 10 '-6 M after 48 hrs by sulforhodamine B assay; details: HL-60, 48 h, read-out: Activity
# Method in brief: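 Five-dose NCI protocol with final concentrations of 0.01–100 µM and drug diluted from a DMSO stock (400× the top concentration) in medium with gentamicin. Cells were pre-incubated 24 h, then exposed 48 h at 37 °C. Suspension cells were fixed with 16% final TCA, SRB-stained and read at 515 nm. Percentage growth at each level was [(Ti−Tz)/(C−Tz)]×100, or [(Ti−Tz)/Tz]×100 when Ti < Tz.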
# SF-295 [2] = assay: Growth inhibition of human SF295 cells after 48 hrs by sulforhodamine B assay; details: SF-295, 48 h
# NCI-H23 = assay: Growth inhibition of human NCI-H23 cells assessed as cell growth at 10 '-8 M after 48 hrs by sulforhodamine B assay; details: NCI-H23, 48 h, read-out: Activity
# UACC-62 = assay: Growth inhibition of human UACC62 cells assessed as cell growth at 10 '-5 M after 48 hrs by sulforhodamine B assay; details: UACC-62, 48 h, read-out: Activity
# CAKI-1 = assay: Growth inhibition of human CAKI-1 cells assessed as cell growth at 10 '-6 M after 48 hrs by sulforhodamine B assay; details: CAKI-1, 48 h, read-out: Activity
# Method in brief: (§2)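 Percent growth at each of the five concentrations of the 48 h continuous-exposure NCI SRB screen. Drug stocks were in DMSO at 400× the top final concentration and diluted in medium with gentamicin. Growth was calculated as [(Ti-Tz)/(C-Tz)]×100 when Ti ≥ Tz, or [(Ti-Tz)/Tz]×100 when Ti < Tz. Tz plates were fixed at drug addition; untreated wells served as control. Absorbance was read at 515 nm.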
# MDA-MB-435 = assay: Growth inhibition of human MDA-MB-435 cells assessed as cell growth at 10 '-5 M after 48 hrs by sulforhodamine B assay; details: MDA-MB-435, 48 h, read-out: Activity
# U-251 = assay: Growth inhibition of human U251 cells assessed as cell growth at 10 '-4 M after 48 hrs by sulforhodamine B assay; details: U-251, 48 h, read-out: Activity
# COLO 205 [3] = assay: Growth inhibition of human COLO205 cells after 48 hrs by sulforhodamine B assay; details: COLO 205, 48 h; method in brief: as §1
# [4] = Growth inhibition of human HCC2998 cells after 48 hrs by sulforhodamine B assay; details: HCC 2998, 48 h; method in brief: as §1
# 786-0 [5] = assay: Growth inhibition of human 786-0 cells assessed as cell growth at 10 '-5 M after 48 hrs by sulforhodamine B assay; details: 786-0, 48 h, read-out: Activity; method in brief: as §2
# SF-539 = assay: Growth inhibition of human SF539 cells after 48 hrs by sulforhodamine B assay; details: SF-539, 48 h
# BT-549 = assay: Growth inhibition of human BT549 cells assessed as cell growth at 10 '-8 M after 48 hrs by sulforhodamine B assay; details: BT-549, 48 h, read-out: Activity; method in brief: as §2
# COLO 205 [6] = assay: Growth inhibition of human COLO205 cells assessed as growth inhibition at 10 uM after 48 hrs by sulforhodamine B assay; details: COLO 205, 48 h, read-out: GI
# RPMI-8226 = assay: Growth inhibition of human RPMI8226 cells assessed as cell growth at 10 '-4 M after 48 hrs by sulforhodamine B assay; details: RPMI-8226, 48 h, read-out: Activity
# OVCAR-3 = assay: Growth inhibition of human OVCAR3 cells assessed as growth inhibition at 10 uM after 48 hrs by sulforhodamine B assay; details: OVCAR-3, 48 h, read-out: GI
# [7] = Growth inhibition of human Hs 578T cells assessed as cell growth at 10 '-7 M after 48 hrs by sulforhodamine B assay; details: read-out: Activity
# 786-0 [8] = assay: Growth inhibition of human 786-0 cells assessed as cell growth at 10 '-8 M after 48 hrs by sulforhodamine B assay; details: 786-0, 48 h, read-out: Activity; method in brief: as §2
# M14 = assay: Growth inhibition of human M14 cells after 48 hrs by sulforhodamine B assay; details: M14, 48 h; method in brief: as §1
# SF-295 [9] = assay: Growth inhibition of human SF295 cells assessed as cell growth at 10 '-5 M after 48 hrs by sulforhodamine B assay; details: SF-295, 48 h, read-out: Activity
# TK-10 = assay: Growth inhibition of human TK10 cells assessed as cell growth at 10 '-4 M after 48 hrs by sulforhodamine B assay; details: TK-10, 48 h, read-out: Activity
# SK-MEL-2 = assay: Growth inhibition of human SK-MEL-2 cells after 48 hrs by sulforhodamine B assay; details: SK-MEL-2, 48 h
# [10] = Growth inhibition of human Hs 578T cells assessed as cell growth at 10 '-5 M after 48 hrs by sulforhodamine B assay; details: read-out: Activity
# IGROV-1 = assay: Growth inhibition of human IGROV1 cells assessed as cell growth at 10 '-4 M after 48 hrs by sulforhodamine B assay; details: IGROV-1, 48 h, read-out: Activity
# [11] = read-out: LD50 (the source's name)
compound,measurement,setting,value
Cc1cc(=O)oc2cc(OCCn3c(C)nn(-c4ccc(Cl)cc4)c3=O)ccc12,growth at 100 µM,[1],17%
same,inhibition of growth at 10 µM,UO-31,57.2%
same,growth at 10 µM,NCI-H460,9%
same,growth at 1 µM,SNB-19,80%
same,growth at 1 µM,SN12C,82%
same,GI50,K562,1290 nM
same,TGI,K562,> 1000 nM
same,CC50,K562; [11],> 1000 nM
same,growth at 1 µM,HL-60(TB),91%
same,GI50,SF-295 [2],4730 nM
same,TGI,SF-295 [2],> 1000 nM
same,CC50,SF-295 [2]; [11],> 1000 nM
same,growth at 0.01 µM,NCI-H23,98%
same,growth at 10 µM,UACC-62,24%
same,growth at 1 µM,CAKI-1,68%
same,growth at 10 µM,MDA-MB-435,-27%
same,growth at 100 µM,U-251,-4%
same,GI50,COLO 205 [3],2390 nM
same,TGI,COLO 205 [3],7340 nM
same,CC50,COLO 205 [3]; [11],> 1000 nM
same,GI50,[4],3590 nM
same,TGI,[4],> 1000 nM
same,CC50,[4]; [11],> 1000 nM
same,growth at 10 µM,786-0 [5],35%
same,GI50,SF-539,4060 nM
same,TGI,SF-539,4740 nM
same,CC50,SF-539; [11],> 1000 nM
same,growth at 0.01 µM,BT-549,105%
same,inhibition of growth at 10 µM,COLO 205 [6],89.4%
same,growth at 100 µM,RPMI-8226,45%
same,inhibition of growth at 10 µM,OVCAR-3,85.2%
same,growth at 0.1 µM,[7],83%
same,growth at 0.01 µM,786-0 [8],103%
same,GI50,M14,2360 nM
same,TGI,M14,> 1000 nM
same,CC50,M14; [11],> 1000 nM
same,growth at 10 µM,SF-295 [9],39%
same,growth at 100 µM,TK-10,-3%
same,GI50,SK-MEL-2,1820 nM
same,TGI,SK-MEL-2,> 1000 nM
same,CC50,SK-MEL-2; [11],> 1000 nM
same,growth at 10 µM,[10],28%
same,growth at 100 µM,IGROV-1,41%
